In the library only some 3% were active in any assay of this set; here they are far more common.
SENP7 block = inhibitors of human SENP7 protease; AID 434973; recombinant SENP7, Z-RLRGG-aminoluciferin luminescence, 40 min; hit rate 1.5% among 330,000; Q9BQF6; inhibition, % at 5 µM;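 active = inhibition above about 50% at the single test dose, limit read from the data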
Apaf1 inhib = blocks human Apaf-1 apoptosome activity; O14727; reconstituted apoptosome caspase-3 activity, DEVD-Rh110 fluorescence; hit rate 0.71% among 330,000; inhibition, % at 20 µM; active = inhibition of at least 40% at 20 µM
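Medium: Hepes buffer, pH 7.5 / System: biochemical Apaf-1 apoptosome reconstitution / Measured by: Rh110 fluorescence, excitation 480 nm, emission 540 nm / Times: compound with Apaf-1, dATP, procaspase-3 30 min, then 50 min reaction, room temperature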
SENP8 block-1 = blocks the human protease SENP8 | purified SENP8, Z-RLRGG-aminoluciferin cleavage, luminescence | inhibition, % at 10 µM | hit rate 1.2% among 330,000 | AID 2540; in the data active = inhibition above about 50%
SENP6 inh = SENP6 protease inhibition | Recombinant SENP6 catalytic domain, aminoluciferin luminescence | inhibition, % at 10 µM | hit rate 1.8% among 330,000 | AID 2599;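 active = inhibition above about 50% at the single tested dose, limit read from the data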
Target sequence (Q9GZR1 628-1112 limits assumed): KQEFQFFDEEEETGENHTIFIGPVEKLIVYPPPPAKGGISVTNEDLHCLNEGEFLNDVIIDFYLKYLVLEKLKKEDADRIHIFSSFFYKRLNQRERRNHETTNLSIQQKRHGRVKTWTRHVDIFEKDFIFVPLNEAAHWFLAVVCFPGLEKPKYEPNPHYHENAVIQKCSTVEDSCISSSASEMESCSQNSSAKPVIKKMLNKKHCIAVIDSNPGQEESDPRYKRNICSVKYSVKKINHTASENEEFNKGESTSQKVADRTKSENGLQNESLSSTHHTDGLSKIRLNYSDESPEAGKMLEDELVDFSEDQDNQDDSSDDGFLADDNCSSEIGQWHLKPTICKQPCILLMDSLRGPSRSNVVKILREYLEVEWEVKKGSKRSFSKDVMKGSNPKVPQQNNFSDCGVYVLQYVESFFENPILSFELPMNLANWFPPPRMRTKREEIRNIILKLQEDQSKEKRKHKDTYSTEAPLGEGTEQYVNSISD
UBC13 inh = inhibitors of human UBC13 polyubiquitin chain formation. AID 485273. inhibition, % at 20 µM. TR-FRET. hit rate 0.47% among 330,000. P61088; in the data active = inhibition above about 45%, passing the limit was not always enough; inconclusive = no clear call, values can overlap the other calls
SENP8 block-2 = inhibitors of human SENP8 protease; inhibition, % at 20 µM; recombinant SENP8, Nedd8 substrate fluorescence; hit rate 0.64% among 360,000; Q96LD8; in the data active = inhibition mostly above about 40%, no sharp cut-off; inactive = mostly below about 27%
A number is an active result.

Cc1ccc(S(=O)(=O)/N=C2\C=C(NS(=O)(=O)c3ccccc3)C(=O)c3ccccc32)cc1 was read as SENP8 block-2 74.
Cc1[nH][nH]c(=O)c1N=Nc1ccc(S(N)(=O)=O)cc1 was read as SENP7 block inactive, Apaf1 inhib inactive, SENP8 block-1 inactive, SENP6 inh inactive, UBC13 inh inactive and SENP8 block-2 inactive.
Screening CC(=O)CC1N(S(=O)(=O)c2ccc(C)cc2)c2ccccc2N1S(=O)(=O)c1ccc(C)cc1 returned SENP8 block-2 inactive.
Screening CCc1ccc(S(=O)(=O)/N=C2/C=C(Sc3ncn[nH]3)C(=O)c3ccccc32)cc1 returned SENP8 block-2 inactive.
Cc1cc(C)nc(NC(=O)c2cccs2)n1 was read as SENP7 block inactive, Apaf1 inhib inactive, SENP8 block-1 inactive, SENP6 inh inactive, UBC13 inh inactive and SENP8 block-2 inactive.
`Nc1cc2sc(-c3ccc(C(=O)O)cc3)nc2cc1Cl` gave SENP7 block 100, Apaf1 inhib inactive, SENP8 block-1 98, SENP6 inh 97, UBC13 inh inactive and SENP8 block-2 inactive.
COc1ccccc1N1CCN(/N=C/c2ccc(Cl)c([N+](=O)[O-])c2)CC1 was read as SENP7 block inactive, Apaf1 inhib inactive, SENP8 block-1 inactive, SENP6 inh inactive, UBC13 inh inactive and SENP8 block-2 inactive.
Screening Nc1nonc1C(=O)N/N=C/c1ccc(-c2cccc(C(=O)O)c2)o1 returned SENP7 block inactive, Apaf1 inhib inactive, SENP8 block-1 inactive, SENP6 inh 58 and UBC13 inh inactive.
For COc1ccc([C@H]2N[C@]3(CCCN(Cc4ccc(C)cc4)C3=O)[C@H]3C(=O)N(Cc4ccccc4)C(=O)[C@@H]23)cc1 the results were SENP8 block-2 inactive.
CC(=O)c1ccc(NC(=O)C(C)N2CCN(C/C=C/c3ccccc3)CC2)cc1 (stereo not given) was read as SENP7 block inactive, Apaf1 inhib inactive, SENP8 block-1 inactive, SENP6 inh inactive, UBC13 inh inactive and SENP8 block-2 inactive.
For COc1cccc(C(=O)NNC(=O)c2ccc3ccccc3c2)c1 the results were SENP8 block-2 inactive.
For C/C(CCN1CCc2nc(-c3ccccc3)c(-c3ccccc3)cc2C1)=N\OC[C@@H](C)[C@H](OCc1ccccc1)C(C)C the results were SENP7 block inactive, Apaf1 inhib 47, SENP8 block-1 inactive, SENP6 inh inactive and UBC13 inh inactive.
`CNCCNC[C@H](Cc1cccc2ccccc12)NCCc1ccccc1` gave SENP7 block inactive, Apaf1 inhib inactive, SENP8 block-1 inactive, SENP6 inh inactive, UBC13 inh inactive and SENP8 block-2 inactive.
O=S1(=O)CC(N2CC=CC2)CN1Cc1ccccc1 (stereo not given) was read as SENP8 block-2 inactive.
Screening CCN(CC)c1ccc(/C=C(\C#N)c2ccccn2)cc1 returned SENP7 block 88, Apaf1 inhib inactive, SENP8 block-1 88, SENP6 inh 84, UBC13 inh inactive and SENP8 block-2 inactive.
`CC(=O)NC1=C(Nc2ccc(N(C)C)cc2)C(=O)c2ccccc2C1=O` gave SENP7 block inactive, Apaf1 inhib inactive, SENP8 block-1 inactive, SENP6 inh inactive, UBC13 inh inactive and SENP8 block-2 44.
`O=C(O)C(Cc1ccccc1)N1C(=O)/C(=C/c2cccs2)SC1=S` (stereo not given) gave SENP7 block inactive, Apaf1 inhib inactive, SENP8 block-1 inactive, SENP6 inh inactive, UBC13 inh inactive and SENP8 block-2 41.
Screening Cc1ccc(CSc2nnc(SCC(=O)N/N=C/c3ccccc3OCC(=O)O)s2)cc1 returned SENP7 block inactive, Apaf1 inhib inactive, SENP8 block-1 60, SENP6 inh 88, UBC13 inh inactive and SENP8 block-2 inactive.
COC(=O)C[C@@H]1CC[C@H](NC(=O)Nc2cccc(F)c2)[C@@H](CO)O1 was read as SENP8 block-2 inactive.
COc1ccc(CCC(=O)OCC(=O)NC2CCCC2)cc1OC was read as SENP8 block-2 inactive.
Screening O=C(O)c1cccc2c1C(=O)c1cc([N+](=O)[O-])cc([N+](=O)[O-])c1-2 returned SENP8 block-2 43.5.
Screening O=C(Nc1ccccc1)Nc1ccc2nnsc2c1 returned SENP7 block 63, Apaf1 inhib inactive, SENP8 block-1 inactive, SENP6 inh 54, UBC13 inh inactive and SENP8 block-2 inactive.

Bioassay records (PubChem BioAssay)
